Test results taken from ChEMBL document CHEMBL2407075, “Sulphonamido-quinoxalines: search for anticancer agent” (Eur J Med Chem, 2013).

Tests used:
Type in all cases: functional
[1] = test system: MDA-MB-231; assay: Growth inhibition of human MDA-MB-231 cells after 48 hrs by sulforhodamine B assay; details: MDA-MB-231, 48 h
[2] = test system: SK-MEL-5; assay: Growth inhibition of human SK-MEL-5 cells after 48 hrs by sulforhodamine B assay; details: SK-MEL-5, 48 h
[3] = test system: SF-295; assay: Growth inhibition of human SF295 cells after 48 hrs by sulforhodamine B assay; details: SF-295, 48 h
Outline: (§1)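 Adherent cells in RPMI 1640 with 5% FBS and 2 mM L-glutamine were plated at 5000–40,000 cells/well and grown 24 h. Five concentrations (0.01–100 µM, DMSO stock) were added for 48 h at 37 °C. Cells were fixed with cold TCA (10% final) and stained with SRB, read at 515 nm. GI50 came from log concentration–growth curves against time-zero and control plates.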

[4] = test system: HT-29; assay: Growth inhibition of human HT-29 cells after 48 hrs by sulforhodamine B assay; details: HT-29, 48 h; outline: as §1
[5] = test system: COLO 205; assay: Growth inhibition of human COLO205 cells after 48 hrs by sulforhodamine B assay; details: COLO 205, 48 h, read-out: LC50 (the source's name); outline: as §1
[6] = test system: SK-MEL-2; assay: Growth inhibition of human SK-MEL-2 cells assessed as cell growth at 10^-4 M after 48 hrs by sulforhodamine B assay; details: SK-MEL-2, 48 h, read-out: Activity
[7] = test system: CCRF-CEM; assay: Growth inhibition of human CCRF-CEM cells assessed as cell growth at 10^-4 M after 48 hrs by sulforhodamine B assay; details: read-out: Activity
[8] = test system: OVCAR-8; assay: Growth inhibition of human OVCAR8 cells assessed as cell growth at 10^-5 M after 48 hrs by sulforhodamine B assay; details: OVCAR-8, 48 h, read-out: Activity
[9] = test system: SK-MEL-2; assay: Growth inhibition of human SK-MEL-2 cells assessed as cell growth at 10^-5 M after 48 hrs by sulforhodamine B assay; details: SK-MEL-2, 48 h, read-out: Activity
[10] = test system: CCRF-CEM; assay: Growth inhibition of human CCRF-CEM cells assessed as cell growth at 10^-5 M after 48 hrs by sulforhodamine B assay; details: read-out: Activity
[11] = test system: SK-MEL-2; assay: Growth inhibition of human SK-MEL-2 cells assessed as cell growth at 10^-6 M after 48 hrs by sulforhodamine B assay; details: SK-MEL-2, 48 h, read-out: Activity
[12] = test system: HCT-15; assay: Growth inhibition of human HCT15 cells assessed as cell growth at 10^-6 M after 48 hrs by sulforhodamine B assay; details: HCT-15, 48 h, read-out: Activity
[13] = test system: CCRF-CEM; assay: Growth inhibition of human CCRF-CEM cells assessed as cell growth at 10^-6 M after 48 hrs by sulforhodamine B assay; details: read-out: Activity
[14] = test system: SK-MEL-2; assay: Growth inhibition of human SK-MEL-2 cells assessed as cell growth at 10^-7 M after 48 hrs by sulforhodamine B assay; details: SK-MEL-2, 48 h, read-out: Activity
[15] = test system: SK-MEL-28; assay: Growth inhibition of human SK-MEL-28 cells assessed as cell growth at 10^-7 M after 48 hrs by sulforhodamine B assay; details: SK-MEL-28, 48 h, read-out: Activity
[16] = test system: CCRF-CEM; assay: Growth inhibition of human CCRF-CEM cells assessed as cell growth at 10^-7 M after 48 hrs by sulforhodamine B assay; details: read-out: Activity
[17] = test system: CCRF-CEM; assay: Growth inhibition of human CCRF-CEM cells assessed as cell growth at 10^-8 M after 48 hrs by sulforhodamine B assay; details: read-out: Activity
[18] = test system: LOX IMVI; assay: Growth inhibition of human LOXIMVI cells after 48 hrs by sulforhodamine B assay; outline: as §1
[19] = test system: CCRF-CEM; assay: Growth inhibition of human CCRF-CEM cells after 48 hrs by sulforhodamine B assay; details: read-out: LC50 (the source's name)
Outline: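 Leukemia suspension cells in RPMI 1640 with 5% FBS and 2 mM L-glutamine were plated at 5000–40,000 cells/well and grown 24 h. Five concentrations (0.01–100 µM) were given for 48 h at 37 °C. Settled cells were fixed with 80% TCA (16% final) and SRB-stained, read at 515 nm. GI50 came from dose–response curves against time-zero and control plates.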

[20] = read-out: LC50 (the source's name)

## O=S(=O)(Nc1ccccn1)c1ccc2nc(-c3ccccc3)c(-c3ccccc3)nc2c1
[1]
  GI50: 1.82 µM
[2]
  GI50: 1.46 µM
[3]
  GI50: 1.87 µM
[3]; [20]
  CC50: 100 µM
[4]
  GI50: 1.78 µM
[4]; [20]
  CC50: > 100 µM
[5]
  CC50: 100 µM

## O=S(=O)(Nc1ccc(Cl)cc1)c1ccc2nc(-c3ccccc3)c(-c3ccccc3)nc2c1
[6]
  growth at 100 µM: 69%
[7]
  growth at 100 µM: 64%
[8]
  growth at 10 µM: 6%
[9]
  growth at 10 µM: -56%
[10]
  growth at 10 µM: -40%
[11]
  growth at 1 µM: 99%
[12]
  growth at 1 µM: 87%
[13]
  growth at 1 µM: 79%
[14]
  growth at 0.1 µM: 99%
[15]
  growth at 0.1 µM: 96%
[16]
  growth at 0.1 µM: 91%
[17]
  growth at 0.01 µM: 88%
[18]
  TGI: > 100 µM
[18]; [20]
  CC50: > 100 µM
[5]
  CC50: > 100 µM
[19]
  CC50: > 100 µM
